The source of these data is ChEMBL document CHEMBL3232879, “4,5,6,7-Tetrahydro-isoxazolo-[4,5-c]-pyridines as a new class of cytotoxic Hsp90 inhibitors” (Eur J Med Chem, 2014).

Activity calls are given as the source filed them. The rule behind the calls is not given here.

The test system of one assay is NCI-H460. Briefly: Cytotoxicity against human NCI-H460 cells assessed as growth inhibition after 72 hrs by sulforhodamine B assay. Type of assay: functional, cell-based. The conditions noted are these: NCI-H460, 72 h. The method in brief: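 Log-phase NCI-H460 cells seeded, drug added 24 h later, exposed 72 h. Survival read by sulforhodamine B staining. IC50 fitted by curve analysis as the concentration halving cell number relative to untreated controls.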

For assay [1], the target named is Heat shock protein HSP 90-alpha (Homo sapiens, UniProt P07900). Briefly: Displacement of GM-FTC from Hsp90-alpha (unknown origin) after 4 hrs by fluorescence polarization assay.
Assay [2] has as its system K562. Briefly: Cytotoxicity against human K562 cells assessed as growth inhibition after 72 hrs by trypan blue exclusion assay. Type of assay: functional, cell-based. The note with it: for IC50: K562, 72 h. The method in brief: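 K562 cells, 2×10^5 per well in 1 mL complete medium, exposed to a range of drug concentrations. Cells stained with trypan blue and counted on a hemocytometer; dye-uptaking cells scored nonviable. Viable count expressed as percent of control proliferation; IC50 is the concentration giving 50% growth inhibition. Methods give 48 h incubation, table footnote 72 h exposure.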

In assay [3] the test system is K562. Briefly: Cell cycle arrest in human K562 cells assessed as accumulation at G1 phase at 75 uM after 24 hrs by propidium iodide staining-based flow cytometric analysis. Type of assay: functional. The method in brief:
(§1)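 K562 cells exposed for 24 h, then washed once in ice-cold PBS. Resuspended at 1×10^6 cells/mL in a hypotonic solution of propidium iodide in 0.1% sodium citrate with 0.03% (v/v) Nonidet P-40 for 30 min. Filtered through nylon cloth, then single-parameter DNA fluorescence histograms read by flow cytometry. Cell-cycle phase distribution obtained by modelling, with untreated cells as control.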

The test system of assay [4] is K562. Briefly: Induction of apoptosis in human K562 cells assessed as hypoploid nuclei accumulated in sub-G0-G1 phase after 72 hrs by propidium iodide staining-based fluorescence microscopic analysis. The conditions noted are these: K562, 72 h.
Assay [5] deals with K562. Briefly: Cell cycle arrest in human K562 cells assessed as reduction of S phase fraction at 75 uM after 24 hrs by propidium iodide staining-based flow cytometric analysis. Type of assay: functional. The method in brief:
as §1

The test system of assay [6] is K562. Briefly: Cell cycle arrest in human K562 cells assessed as accumulation at G1 phase at 1 uM after 24 hrs by propidium iodide staining-based flow cytometric analysis. Type of assay: functional. The method in brief:
as §1

The subject of assay [7] is K562. Briefly: Cell cycle arrest in human K562 cells assessed as reduction of S phase fraction at 1 uM after 24 hrs by propidium iodide staining-based flow cytometric analysis. Type of assay: functional. The method, boiled down:
as §1

The test system of assay [8] is K562. Briefly: Cell cycle arrest in human K562 cells assessed as reduction of S phase fraction at 10 uM after 24 hrs by propidium iodide staining-based flow cytometric analysis. Type of assay: functional. The method in brief: as §1
Assay [9] concerns K562. Briefly: Cell cycle arrest in human K562 cells assessed as accumulation at G1 phase at 10 uM after 24 hrs by propidium iodide staining-based flow cytometric analysis. Type of assay: functional. The method in brief: as §1

For the compound `CCOC(=O)c1noc2c1CN(C(=O)c1cc(Cl)c(O)cc1O)CC2`, the results for the IC50 (in the assay with NCI-H460; in [1]) were > 20000 nM and 160 nM, respectively.

Turning to `COC(=O)c1noc2c1CN(C(C)=O)CC2`, the half-maximal inhibitory concentration (IC50) is > 1000 nM with NCI-H460 and > 100000 nM in assay [1].

Take `CCNC(=O)c1noc2c1CN(C(=O)c1ccc(O)cc1O)CC2`: the IC50 with NCI-H460 is > 20000 nM; in assay [1], 1200 nM.

On to `CCNC(=O)c1noc2c1CN(C(=O)c1cc(Cl)c(O)cc1O)CC2`, for which, in the assay on K562 [2], the “growth inhibition (GI)” value was “Dose-dependent effect”. Besides, the figures for the IC50 (in the assay with K562 [2]; with NCI-H460; in assay [1]) were 32600 nM, 9700 nM and 110 nM, respectively. The outcome with K562 [3] and in the assay on K562 [5] was Active. Also, the AC50 in the assay with K562 [4] was > 100000 nM.

For the compound `C=CCNC1=C2C[C@@H](C)C[C@H](OC)[C@H](O)[C@@H](C)/C=C(\C)[C@H](OC(N)=O)[C@@H](OC)/C=C\C=C(/C)C(=O)NC(=CC1=O)C2=O` [TANESPIMYCIN], the IC50 with K562 [2] stood at 150 nM. Also, the outcome in the assay with K562 [6] and in the assay with K562 [7] was Active. Besides, the half-maximal activity concentration (AC50) with K562 [4] is 3100 nM.

As to `CC(C)c1cc(C(=O)N2CCc3onc(C(=O)NCCCl)c3C2)c(O)cc1O`, the figures for the IC50 (in the assay with NCI-H460; in assay [1]) were 200 nM and 34 nM, respectively.

Turning to `CC(C)c1cc(C(=O)N2CCc3onc(C(=O)NCCN4CCOCC4)c3C2)c(O)cc1O`, the values for the IC50 (in the assay on NCI-H460; in assay [1]) were 190 nM and 54 nM, respectively.

Regarding `CCNC(=O)c1noc2c1CN(C(=O)c1cc(C(C)C)c(OC(C)=O)cc1OC(C)=O)CC2`, the IC50 with NCI-H460 was determined as 230 nM.

With `CCNC(=O)c1noc2c1CN(C(=O)Nc1cc(C(C)C)c(O)cc1O)CC2`, the results for the half-inhibitory concentration (IC50) (in the assay on NCI-H460; in assay [1]) were > 1000 nM and > 100000 nM, respectively.

`CCOC(=O)c1noc2c1CN(C(=O)c1ccc(O)cc1O)CC2`: the results for the IC50 (in the assay with NCI-H460; in assay [1]) were > 20000 nM and 3900 nM, respectively.

Regarding `CCNC(=O)c1noc2c1CN(C(=O)c1cc(C(C)C)c(O)cc1O)CC2`, the “growth inhibition (GI)” value in the assay with K562 [2] was “Dose-dependent effect”. The concentration for half-maximal inhibition (IC50) in the assay on K562 [2] worked out at 720 nM; in the assay on NCI-H460, 450 nM; in assay [1], 29 nM. The result with K562 [8] and with K562 [9] was Active. The AC50 with K562 [4] came to 5400 nM.

As for `CCOC(=O)c1noc2c1CN(C(=O)c1cc(C(C)C)c(O)cc1O)CC2`, the IC50 is 870 nM with NCI-H460 and 100 nM in assay [1].

With `CC(C)c1cc(C(=O)N2CCc3onc(C(=O)NC4CCCC4)c3C2)c(O)cc1O`, the IC50 was found to be 900 nM in the assay on NCI-H460 and 68 nM in [1].

For `CCNC(=O)c1noc2c1CN(C(=O)Nc1cc(Cl)c(O)cc1O)CC2`, the IC50 in the assay with NCI-H460 was > 1000 nM; in assay [1], > 100000 nM.

On to `CCNC(=O)c1noc2c1CN(Cc1cc(Cl)c(O)cc1O)CC2`, for which the half-inhibitory concentration (IC50) in the assay on NCI-H460 is > 20000 nM; in [1], 1400 nM.
